Reference: ChEMBL document CHEMBL1150387, “Development and experimental validation of a docking strategy for the generation of kinase-targeted libraries” (J Med Chem, 2008)

What was measured:
[1] = target: Insulin-like growth factor 1 receptor (Homo sapiens) (UniProt P08069); test: Inhibition of IGF1R at 10 uM by HTRF assay relative to control
In short: (§1)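 HTRF kinase assay, one panel of kinases. Inhibitor stock 50 µM in 100% DMSO; tested at 10 µM. ATP and substrate at final levels near Km. Final buffer: 50 mM Hepes/NaOH pH 7.4, 40 µM Na3VO4, 0.005% Tween-20, 1 mM DTT, MnCl2 or MgCl2 at kinase-dependent levels. Started by adding ATP/substrate. Reaction run at room temperature, time varied by kinase. Detection mix in 50 mM Hepes pH 7.4, 0.1% BSA, 150 mM KF, incubated ≥1 h at room temperature. Activity expressed as % of uninhibited control; n=2.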

[2] = target: T1, Ephrin type-B receptor 4 (Homo sapiens) (UniProt P54760); test: Inhibition of EphB4 at 10 uM by HTRF assay relative to control; in short: as §1
T1 sequence (whole entry): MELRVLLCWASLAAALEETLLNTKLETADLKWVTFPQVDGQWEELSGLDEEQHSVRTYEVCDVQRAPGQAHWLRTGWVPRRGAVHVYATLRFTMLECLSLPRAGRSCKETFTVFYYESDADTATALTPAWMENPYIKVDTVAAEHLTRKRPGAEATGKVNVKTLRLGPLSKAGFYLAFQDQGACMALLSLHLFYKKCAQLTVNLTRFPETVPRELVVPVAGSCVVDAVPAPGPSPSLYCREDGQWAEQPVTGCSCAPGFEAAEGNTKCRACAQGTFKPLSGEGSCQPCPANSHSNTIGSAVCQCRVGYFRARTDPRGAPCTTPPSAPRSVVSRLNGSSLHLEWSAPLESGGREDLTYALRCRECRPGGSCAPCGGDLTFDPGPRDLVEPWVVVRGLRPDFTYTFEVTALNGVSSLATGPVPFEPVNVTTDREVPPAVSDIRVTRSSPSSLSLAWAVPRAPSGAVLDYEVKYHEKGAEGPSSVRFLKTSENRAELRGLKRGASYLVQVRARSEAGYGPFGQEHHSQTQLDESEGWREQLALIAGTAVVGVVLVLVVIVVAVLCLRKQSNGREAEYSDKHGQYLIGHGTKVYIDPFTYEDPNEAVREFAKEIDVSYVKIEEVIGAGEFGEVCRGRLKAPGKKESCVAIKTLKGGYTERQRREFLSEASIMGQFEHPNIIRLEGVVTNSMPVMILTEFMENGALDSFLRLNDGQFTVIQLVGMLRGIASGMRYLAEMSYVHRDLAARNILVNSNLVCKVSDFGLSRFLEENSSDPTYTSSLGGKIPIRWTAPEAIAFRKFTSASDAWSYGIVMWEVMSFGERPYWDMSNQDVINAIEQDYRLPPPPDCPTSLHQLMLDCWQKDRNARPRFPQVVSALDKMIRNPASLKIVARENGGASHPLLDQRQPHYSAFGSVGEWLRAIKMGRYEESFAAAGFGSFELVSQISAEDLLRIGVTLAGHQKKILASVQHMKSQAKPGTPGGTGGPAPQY

[3] = target: Mitogen-activated protein kinase 14 (Homo sapiens) (UniProt Q16539); test: Inhibition of p38alpha at 10 uM by HTRF assay relative to control; in short: as §1
[4] = target: Mitogen-activated protein kinase 8 (Homo sapiens) (UniProt P45983); test: Inhibition of JNK1 at 10 uM by HTRF assay relative to control; in short: as §1
[5] = target: Mitogen-activated protein kinase 1 (Homo sapiens) (UniProt P28482); test: Inhibition of ERK2 at 10 uM by HTRF assay relative to control; in short: as §1
[6] = target: T2, Calcium/calmodulin-dependent protein kinase type IV (Homo sapiens) (UniProt Q16566); test: Inhibition of CaMK4 at 10 uM by HTRF assay relative to control; in short: as §1
T2 sequence (whole entry): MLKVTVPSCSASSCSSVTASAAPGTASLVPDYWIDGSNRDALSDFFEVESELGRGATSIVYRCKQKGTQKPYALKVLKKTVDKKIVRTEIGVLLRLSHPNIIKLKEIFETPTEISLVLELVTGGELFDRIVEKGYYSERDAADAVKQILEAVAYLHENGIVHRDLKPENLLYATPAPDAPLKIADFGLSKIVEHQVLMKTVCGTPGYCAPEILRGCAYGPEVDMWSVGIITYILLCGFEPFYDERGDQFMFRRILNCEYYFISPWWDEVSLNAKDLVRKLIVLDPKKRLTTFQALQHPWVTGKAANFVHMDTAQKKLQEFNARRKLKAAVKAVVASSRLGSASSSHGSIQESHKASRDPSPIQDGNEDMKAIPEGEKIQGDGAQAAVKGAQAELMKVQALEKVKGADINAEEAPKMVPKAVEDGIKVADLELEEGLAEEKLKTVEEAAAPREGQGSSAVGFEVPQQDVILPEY

[7] = Inhibition of AMPKalpha at 10 uM by HTRF assay relative to control; in short: as §1
[8] = target: Protein kinase C alpha type (Homo sapiens) (UniProt P17252); test: Inhibition of PKCalpha at 10 uM by HTRF assay relative to control; in short: as §1
[9] = Inhibition of PKA at 10 uM by HTRF assay relative to control; in short: as §1
[10] = target: T3, Tyrosine-protein kinase ZAP-70 (Homo sapiens) (UniProt P43403); test: Inhibition of ZAP70 at 10 uM by HTRF assay relative to control; in short: as §1
T3 sequence (whole entry): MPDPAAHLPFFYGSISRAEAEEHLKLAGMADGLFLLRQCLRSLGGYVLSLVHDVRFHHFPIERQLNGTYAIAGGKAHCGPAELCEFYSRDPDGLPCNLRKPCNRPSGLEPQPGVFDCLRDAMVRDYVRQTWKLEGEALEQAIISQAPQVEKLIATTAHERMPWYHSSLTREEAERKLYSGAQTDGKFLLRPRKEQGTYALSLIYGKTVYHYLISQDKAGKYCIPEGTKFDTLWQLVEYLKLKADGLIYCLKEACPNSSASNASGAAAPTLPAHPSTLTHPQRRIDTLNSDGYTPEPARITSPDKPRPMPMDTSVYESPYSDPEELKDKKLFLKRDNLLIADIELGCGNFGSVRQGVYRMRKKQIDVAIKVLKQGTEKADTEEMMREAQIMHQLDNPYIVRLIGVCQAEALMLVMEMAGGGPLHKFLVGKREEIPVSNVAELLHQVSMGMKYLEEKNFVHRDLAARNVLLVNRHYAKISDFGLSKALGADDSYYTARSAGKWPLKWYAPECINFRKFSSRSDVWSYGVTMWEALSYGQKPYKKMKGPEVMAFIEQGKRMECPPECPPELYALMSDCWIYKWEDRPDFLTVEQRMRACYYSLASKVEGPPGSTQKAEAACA

[11] = target: Proto-oncogene tyrosine-protein kinase Src (Homo sapiens) (UniProt P12931); test: Inhibition of Src at 10 uM by HTRF assay relative to control; in short: as §1
[12] = target: Tyrosine-protein kinase ABL1 (Homo sapiens) (UniProt P00519); test: Inhibition of Abl at 10 uM by HTRF assay relative to control; in short: as §1
Chain of Tyrosine-protein kinase ABL1 (Homo sapiens) (P00519 whole entry): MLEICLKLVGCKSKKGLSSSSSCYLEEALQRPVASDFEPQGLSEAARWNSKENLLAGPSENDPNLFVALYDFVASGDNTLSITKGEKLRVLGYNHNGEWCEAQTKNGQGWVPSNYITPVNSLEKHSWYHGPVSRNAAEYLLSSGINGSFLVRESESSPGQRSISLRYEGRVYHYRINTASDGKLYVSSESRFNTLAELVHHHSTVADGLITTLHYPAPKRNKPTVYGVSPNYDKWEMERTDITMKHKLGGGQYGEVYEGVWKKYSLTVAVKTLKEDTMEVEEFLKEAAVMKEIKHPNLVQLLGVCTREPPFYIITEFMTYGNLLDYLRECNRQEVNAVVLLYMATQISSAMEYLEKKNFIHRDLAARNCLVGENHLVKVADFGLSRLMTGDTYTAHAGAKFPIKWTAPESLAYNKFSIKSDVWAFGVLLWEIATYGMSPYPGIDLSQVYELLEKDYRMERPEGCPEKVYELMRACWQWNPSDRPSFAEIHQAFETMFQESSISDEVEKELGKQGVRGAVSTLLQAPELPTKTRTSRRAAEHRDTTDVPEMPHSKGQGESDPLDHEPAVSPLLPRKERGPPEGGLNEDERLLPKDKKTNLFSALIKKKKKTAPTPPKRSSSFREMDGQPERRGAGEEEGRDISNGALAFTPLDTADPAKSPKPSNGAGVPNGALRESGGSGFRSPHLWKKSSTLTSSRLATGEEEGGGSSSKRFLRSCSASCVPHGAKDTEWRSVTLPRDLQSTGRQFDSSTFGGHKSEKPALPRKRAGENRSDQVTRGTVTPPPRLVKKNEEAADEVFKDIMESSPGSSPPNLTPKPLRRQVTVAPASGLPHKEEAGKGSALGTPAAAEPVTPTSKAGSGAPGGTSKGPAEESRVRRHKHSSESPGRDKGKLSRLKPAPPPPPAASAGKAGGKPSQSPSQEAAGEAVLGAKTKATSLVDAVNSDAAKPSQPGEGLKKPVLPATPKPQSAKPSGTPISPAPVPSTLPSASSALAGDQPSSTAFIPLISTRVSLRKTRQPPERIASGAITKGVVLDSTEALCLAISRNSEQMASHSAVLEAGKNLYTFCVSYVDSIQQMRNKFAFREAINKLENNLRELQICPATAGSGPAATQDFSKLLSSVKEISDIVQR

Chain of Insulin-like growth factor 1 receptor (Homo sapiens) (P08069 31-736 limits assumed): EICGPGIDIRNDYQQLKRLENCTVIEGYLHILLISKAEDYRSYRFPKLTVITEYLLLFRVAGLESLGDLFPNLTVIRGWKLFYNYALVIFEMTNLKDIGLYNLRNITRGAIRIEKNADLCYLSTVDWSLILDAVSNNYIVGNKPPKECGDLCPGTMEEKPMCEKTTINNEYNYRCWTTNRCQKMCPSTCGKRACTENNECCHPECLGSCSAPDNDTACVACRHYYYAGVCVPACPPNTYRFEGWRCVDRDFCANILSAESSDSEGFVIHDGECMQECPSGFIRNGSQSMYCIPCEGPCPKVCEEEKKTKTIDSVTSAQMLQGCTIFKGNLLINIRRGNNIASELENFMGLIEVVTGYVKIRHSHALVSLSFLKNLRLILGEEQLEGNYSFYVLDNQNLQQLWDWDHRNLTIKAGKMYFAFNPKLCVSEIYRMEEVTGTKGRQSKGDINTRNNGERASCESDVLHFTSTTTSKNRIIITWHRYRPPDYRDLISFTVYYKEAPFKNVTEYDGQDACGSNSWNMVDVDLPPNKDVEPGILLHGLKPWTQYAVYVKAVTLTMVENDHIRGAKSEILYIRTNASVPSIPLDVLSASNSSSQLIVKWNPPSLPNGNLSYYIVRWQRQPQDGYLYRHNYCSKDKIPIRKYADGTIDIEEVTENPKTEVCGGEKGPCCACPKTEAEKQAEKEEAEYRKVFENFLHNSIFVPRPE
Chain of Insulin-like growth factor 1 receptor (Homo sapiens) (P08069 741-1367 limits assumed): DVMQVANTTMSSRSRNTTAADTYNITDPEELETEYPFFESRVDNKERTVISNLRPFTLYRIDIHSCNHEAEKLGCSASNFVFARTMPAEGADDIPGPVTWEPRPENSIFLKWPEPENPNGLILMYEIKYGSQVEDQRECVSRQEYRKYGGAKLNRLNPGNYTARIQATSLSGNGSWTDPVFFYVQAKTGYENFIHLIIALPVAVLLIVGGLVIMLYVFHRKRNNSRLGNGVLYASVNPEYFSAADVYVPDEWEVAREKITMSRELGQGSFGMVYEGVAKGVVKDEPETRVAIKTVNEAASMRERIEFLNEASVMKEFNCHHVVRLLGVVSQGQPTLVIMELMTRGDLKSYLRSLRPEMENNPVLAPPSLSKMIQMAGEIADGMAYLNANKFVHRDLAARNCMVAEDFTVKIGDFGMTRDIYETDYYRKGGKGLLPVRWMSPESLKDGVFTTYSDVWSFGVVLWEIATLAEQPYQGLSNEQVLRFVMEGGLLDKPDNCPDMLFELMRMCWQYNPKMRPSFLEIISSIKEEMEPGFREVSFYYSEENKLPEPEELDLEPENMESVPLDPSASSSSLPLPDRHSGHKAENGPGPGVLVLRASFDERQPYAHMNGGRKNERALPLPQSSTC
Chain of Mitogen-activated protein kinase 8 (Homo sapiens) (P45983 whole entry): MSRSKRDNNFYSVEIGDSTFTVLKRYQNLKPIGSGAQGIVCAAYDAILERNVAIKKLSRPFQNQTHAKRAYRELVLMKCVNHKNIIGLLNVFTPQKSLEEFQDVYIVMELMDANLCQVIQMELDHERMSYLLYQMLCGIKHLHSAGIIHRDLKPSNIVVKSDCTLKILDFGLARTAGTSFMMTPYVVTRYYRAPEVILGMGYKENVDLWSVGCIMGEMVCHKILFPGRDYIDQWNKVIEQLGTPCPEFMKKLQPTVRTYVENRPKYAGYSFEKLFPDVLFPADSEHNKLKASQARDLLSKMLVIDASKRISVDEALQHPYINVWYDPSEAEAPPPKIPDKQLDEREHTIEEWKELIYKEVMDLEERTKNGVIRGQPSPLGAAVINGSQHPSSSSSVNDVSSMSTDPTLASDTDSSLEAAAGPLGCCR
Chain of Mitogen-activated protein kinase 1 (Homo sapiens) (P28482 whole entry): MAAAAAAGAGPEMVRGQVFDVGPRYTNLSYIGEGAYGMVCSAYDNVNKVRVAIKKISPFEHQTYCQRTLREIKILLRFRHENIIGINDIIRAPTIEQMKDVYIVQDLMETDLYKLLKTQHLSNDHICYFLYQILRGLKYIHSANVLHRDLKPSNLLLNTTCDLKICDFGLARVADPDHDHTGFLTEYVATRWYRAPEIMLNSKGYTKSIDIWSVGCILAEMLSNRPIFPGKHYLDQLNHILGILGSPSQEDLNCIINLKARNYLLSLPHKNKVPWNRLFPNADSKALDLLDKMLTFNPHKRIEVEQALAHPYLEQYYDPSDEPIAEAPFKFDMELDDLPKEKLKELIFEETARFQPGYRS
Chain of Mitogen-activated protein kinase 14 (Homo sapiens) (Q16539 whole entry): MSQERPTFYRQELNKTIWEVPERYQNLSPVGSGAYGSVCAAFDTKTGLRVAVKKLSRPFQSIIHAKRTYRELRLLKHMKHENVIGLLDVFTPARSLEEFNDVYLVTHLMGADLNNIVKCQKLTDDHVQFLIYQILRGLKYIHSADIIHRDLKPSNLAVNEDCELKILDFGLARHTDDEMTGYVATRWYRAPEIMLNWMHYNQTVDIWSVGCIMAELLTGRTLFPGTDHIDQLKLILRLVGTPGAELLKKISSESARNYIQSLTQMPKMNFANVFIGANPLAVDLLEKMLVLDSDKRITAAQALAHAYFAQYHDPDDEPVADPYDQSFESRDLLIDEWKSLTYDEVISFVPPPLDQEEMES
Chain of Proto-oncogene tyrosine-protein kinase Src (Homo sapiens) (P12931 2-536 limits assumed): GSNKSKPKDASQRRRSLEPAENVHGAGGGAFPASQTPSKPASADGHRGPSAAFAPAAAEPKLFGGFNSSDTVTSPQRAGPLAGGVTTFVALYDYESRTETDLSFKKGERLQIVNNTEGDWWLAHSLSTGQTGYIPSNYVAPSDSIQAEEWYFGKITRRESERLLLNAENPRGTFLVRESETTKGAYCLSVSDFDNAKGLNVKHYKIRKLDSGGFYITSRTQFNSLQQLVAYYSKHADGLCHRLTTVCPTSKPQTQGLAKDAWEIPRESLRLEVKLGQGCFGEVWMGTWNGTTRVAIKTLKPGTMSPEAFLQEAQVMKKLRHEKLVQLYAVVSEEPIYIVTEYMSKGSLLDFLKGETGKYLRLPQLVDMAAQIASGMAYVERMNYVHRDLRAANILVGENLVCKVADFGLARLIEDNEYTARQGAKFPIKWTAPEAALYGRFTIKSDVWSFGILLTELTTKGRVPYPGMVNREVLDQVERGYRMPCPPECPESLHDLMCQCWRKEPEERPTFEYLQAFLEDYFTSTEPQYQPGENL

SMILES | inhibition [1] [%] | inhibition [2] [%] | inhibition [3] [%] | inhibition [4] [%] | inhibition [5] [%] | inhibition [6] [%] | inhibition [7] [%] | inhibition [8] [%] | inhibition [9] [%] | inhibition [10] [%] | inhibition [11] [%] | inhibition [12] [%]
COc1cccc(Nc2cc(N3CCC[C@H]3C(=O)NCCN3CCCCC3)nc(N)n2)c1 | 1 | 0 | 0 | 10 | 0 | 0 | 0 | 5 | 0 | 2 | 1 | 11
CN(C)CC(C)(C)CNC(=O)c1cccc(Nc2nccc(Nc3ccc4ncsc4c3)n2)c1 | 95 | 18 | 23 | 97 | 13 | 16 | 72 | 0 | 12 | 18 | 99 | 96
Cc1cc(C(=O)N2CCN(c3ncnc4c3CN(Cc3ccccc3)CC4)CC2)c(C)n1C | 0 | 0 | 0 | 0 | 2 | 0 | 0 | 0 | 0 | 0 | 0 | 5
O=C(NC[C@@H]1CCCO1)c1cccc(Nc2nccc(Nc3ccc4ncsc4c3)n2)c1 | 83 | 57 | 12 | 94 | 0 | 0 | 36 | 1 | 4 | 19 | 97 | 44
Clc1ccc2sc(CN3CCN(c4ncnc5c4CN(Cc4ccccc4)CC5)CC3)cc2c1 | 0 | 0 | 10 | 3 | 0 | 0 | 16 | 8 | 0 | 5 | 0 | 1
O=C(NCc1ccncc1)c1cccc(Nc2cc(Nc3cccc(Br)c3)ncn2)c1 | 5 | 0 | 37 | 28 | 0 | 0 | 11 | 2 | 0 | 9 | 30 | 31
COc1cccc(Nc2cc(Nc3cccc(C(=O)N(C)CCc4ccccn4)c3)nc(N)n2)c1 | 0 | 0 | 5 | 19 | 0 | 0 | 13 | 0 | 0 | 3 | 6 | 8
Cc1cccc(N(C)c2cc(Nc3cccc(C(=O)N(C)CCc4ccccn4)c3)ncn2)c1 | 0 | 0 | 5 | 0 | 6 | 0 | 0 | 5 | 0 | 4 | 15 | 49
Cc1cccc(Nc2nccc(Nc3cccc(C(=O)N(C)CCc4ccccn4)c3)n2)c1 | 87 | 5 | 3 | 49 | 0 | 0 | 17 | 0 | 0 | 23 | 64 | 38
Nc1nc(Nc2ccc3ncsc3c2)cc(N2CCC[C@H]2C(=O)N[C@@H](CO)c2ccccc2)n1 | 7 | 0 | 7 | 0 | 0 | 0 | 20 | 0 | 1 | 6 | 0 | 0
Nc1nc(N2CCOCC2)cc(N2CCC(C(=O)NCc3cccs3)CC2)n1 | 0 | 0 | 8 | 0 | 0 | 0 | 5 | 0 | 0 | 3 | 3 | 0
COC[C@@H]1CCCN1C(=O)C1CCCN1c1cc(Nc2cccc(Br)c2)ncn1 (stereo partly specified) | 0 | 0 | 0 | 0 | 0 | 0 | 0 | 0 | 8 | 0 | 3 | 7
COc1cccc(Nc2cc(Nc3cccc(C(=O)NCCCn4ccnc4)c3)nc(N)n2)c1 | 8 | 0 | 11 | 71 | 1 | 0 | 8 | 2 | 13 | 6 | 10 | 25
COC[C@@H]1CCCN1C(=O)[C@@H]1CCCN1c1cc(Nc2cccc(OC)c2)nc(N)n1 | 5 | 0 | 8 | 0 | 0 | 0 | 2 | 5 | 0 | 0 | 4 | 0
Cc1cccc(N(C)c2cc(Nc3cccc(C(=O)NCCCn4ccnc4)c3)ncn2)c1 | 0 | 0 | 20 | 24 | 4 | 0 | 5 | 7 | 0 | 4 | 24 | 71
COc1ccc(-c2noc(CN3CCN(c4cc(Nc5cccc(O)c5)ncn4)CC3)n2)cc1 | 0 | 0 | 1 | 0 | 1 | 0 | 4 | 0 | 0 | 0 | 3 | 0
COc1cccc(Nc2cc(N3CCC[C@H]3C(=O)NCCc3ccc(O)cc3)nc(N)n2)c1 | 0 | 0 | 8 | 1 | 0 | 0 | 9 | 0 | 0 | 2 | 2 | 6
Cc1cccc(Nc2cc(Nc3cccc(C(=O)N(CC(C)O)CC(C)O)c3)ncn2)c1 (stereo unspecified) | 0 | 0 | 11 | 7 | 0 | 0 | 6 | 1 | 0 | 6 | 26 | 75
